In ChEMBL document CHEMBL1155319, “Discovery of novel selective HER-2 sheddase inhibitors through optimization of P1 moiety” (Bioorg Med Chem Lett, 2009):

Tests used:
[1] = biological target: T1, Disintegrin and metalloproteinase domain-containing protein 10 (Homo sapiens, UniProt O14672); test: Inhibition of ADAM-10
T1 sequence (O14672 whole entry): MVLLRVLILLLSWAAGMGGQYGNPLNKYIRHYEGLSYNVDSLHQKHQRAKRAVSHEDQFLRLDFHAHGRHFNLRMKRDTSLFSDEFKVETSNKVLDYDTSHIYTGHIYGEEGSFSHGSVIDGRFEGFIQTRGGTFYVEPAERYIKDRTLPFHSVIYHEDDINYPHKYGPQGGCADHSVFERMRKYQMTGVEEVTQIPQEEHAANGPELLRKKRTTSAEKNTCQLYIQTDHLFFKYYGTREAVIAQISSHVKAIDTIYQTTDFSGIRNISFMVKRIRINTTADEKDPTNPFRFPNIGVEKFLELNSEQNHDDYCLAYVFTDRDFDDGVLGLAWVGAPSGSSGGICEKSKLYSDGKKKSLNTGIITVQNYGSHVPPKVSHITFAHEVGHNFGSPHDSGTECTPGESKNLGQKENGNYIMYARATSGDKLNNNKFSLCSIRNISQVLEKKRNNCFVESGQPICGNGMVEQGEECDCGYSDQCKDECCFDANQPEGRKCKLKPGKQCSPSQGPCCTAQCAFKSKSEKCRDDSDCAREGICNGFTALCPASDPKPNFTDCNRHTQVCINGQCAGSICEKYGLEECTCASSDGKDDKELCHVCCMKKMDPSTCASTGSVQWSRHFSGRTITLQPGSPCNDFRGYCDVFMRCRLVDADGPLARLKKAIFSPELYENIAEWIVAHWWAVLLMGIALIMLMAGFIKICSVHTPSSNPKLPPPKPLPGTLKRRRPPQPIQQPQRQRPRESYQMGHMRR

[2] = biological target: 72 kDa type IV collagenase (Homo sapiens, UniProt P08253); test: Inhibition of MMP-2
Interstitial collagenase = biological target: T2, Interstitial collagenase (Homo sapiens, UniProt P03956); test: Inhibition of MMP-1
T2 sequence (P03956 whole entry): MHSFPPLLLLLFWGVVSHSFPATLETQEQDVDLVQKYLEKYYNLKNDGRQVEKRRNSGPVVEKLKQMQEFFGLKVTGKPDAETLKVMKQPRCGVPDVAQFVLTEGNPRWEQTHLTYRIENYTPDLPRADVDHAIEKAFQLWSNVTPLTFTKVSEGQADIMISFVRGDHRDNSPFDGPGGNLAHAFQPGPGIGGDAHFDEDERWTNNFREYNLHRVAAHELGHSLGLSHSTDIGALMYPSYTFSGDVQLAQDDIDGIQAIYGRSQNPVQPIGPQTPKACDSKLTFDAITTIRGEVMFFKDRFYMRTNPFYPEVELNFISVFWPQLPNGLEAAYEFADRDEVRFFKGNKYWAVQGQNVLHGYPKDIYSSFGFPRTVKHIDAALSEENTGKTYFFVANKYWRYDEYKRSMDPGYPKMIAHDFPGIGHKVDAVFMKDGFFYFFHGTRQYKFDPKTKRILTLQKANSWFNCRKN

Stromelysin-1 = Stromelysin-1 (Homo sapiens, UniProt P08254); test: Inhibition of MMP-3
[3] = biological target: Matrix metalloproteinase-9 (Homo sapiens, UniProt P14780); test: Inhibition of MMP-9
[4] = Permeability across human Caco-2 cells; type: ADME, cell-based
[5] = Clearance in human microsome; type: ADME; conditions: microsomes
In short: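 Clearance projected from incubation with human microsomes and expressed in L/h/kg.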

Mus musculus = test: AUC in mouse at 5 mg/kg, po; type: ADME, organism-based, Plasma; design: dose 5 mg/kg, route oral; conditions: in vivo
In short: (§1)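 Oral dose of 5 mg/kg, given as a suspension.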

[6] = Half life in mouse at 5 mg/kg, po; type: ADME, organism-based; design: dose 5 mg/kg, route oral; conditions: in vivo; in short: as §1

Chain of Matrix metalloproteinase-9 (P14780 whole entry): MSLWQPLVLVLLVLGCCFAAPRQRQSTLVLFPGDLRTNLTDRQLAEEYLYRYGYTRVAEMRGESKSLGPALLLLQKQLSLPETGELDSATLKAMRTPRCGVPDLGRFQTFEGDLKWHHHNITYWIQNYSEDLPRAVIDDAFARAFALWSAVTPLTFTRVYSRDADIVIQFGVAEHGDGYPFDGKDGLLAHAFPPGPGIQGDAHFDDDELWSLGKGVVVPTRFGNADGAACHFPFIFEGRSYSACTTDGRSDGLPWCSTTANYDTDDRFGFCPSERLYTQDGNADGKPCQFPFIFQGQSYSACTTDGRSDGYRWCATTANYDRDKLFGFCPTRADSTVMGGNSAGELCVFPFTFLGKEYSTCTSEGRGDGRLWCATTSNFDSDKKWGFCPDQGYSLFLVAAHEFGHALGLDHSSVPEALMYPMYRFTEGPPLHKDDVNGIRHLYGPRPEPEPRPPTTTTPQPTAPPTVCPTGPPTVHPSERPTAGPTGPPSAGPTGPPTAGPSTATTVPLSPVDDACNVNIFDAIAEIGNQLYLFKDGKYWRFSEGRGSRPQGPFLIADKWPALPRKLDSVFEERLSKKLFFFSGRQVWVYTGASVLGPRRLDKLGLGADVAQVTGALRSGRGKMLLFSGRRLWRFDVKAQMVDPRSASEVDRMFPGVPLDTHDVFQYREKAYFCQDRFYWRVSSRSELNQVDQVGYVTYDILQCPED
Chain of Stromelysin-1 (P08254 whole entry): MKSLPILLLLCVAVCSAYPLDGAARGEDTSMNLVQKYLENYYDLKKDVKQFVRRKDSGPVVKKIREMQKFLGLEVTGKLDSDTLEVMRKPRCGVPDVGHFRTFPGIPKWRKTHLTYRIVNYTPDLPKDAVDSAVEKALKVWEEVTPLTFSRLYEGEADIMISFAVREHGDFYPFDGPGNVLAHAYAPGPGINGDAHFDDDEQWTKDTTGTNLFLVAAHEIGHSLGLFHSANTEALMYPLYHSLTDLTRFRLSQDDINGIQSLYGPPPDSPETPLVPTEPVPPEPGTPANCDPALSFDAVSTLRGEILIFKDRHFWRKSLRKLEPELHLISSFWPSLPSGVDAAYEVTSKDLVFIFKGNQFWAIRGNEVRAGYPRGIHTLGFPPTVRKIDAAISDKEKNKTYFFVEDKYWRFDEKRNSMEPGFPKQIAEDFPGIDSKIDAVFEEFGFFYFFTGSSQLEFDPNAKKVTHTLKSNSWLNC
Chain of 72 kDa type IV collagenase (P08253 whole entry): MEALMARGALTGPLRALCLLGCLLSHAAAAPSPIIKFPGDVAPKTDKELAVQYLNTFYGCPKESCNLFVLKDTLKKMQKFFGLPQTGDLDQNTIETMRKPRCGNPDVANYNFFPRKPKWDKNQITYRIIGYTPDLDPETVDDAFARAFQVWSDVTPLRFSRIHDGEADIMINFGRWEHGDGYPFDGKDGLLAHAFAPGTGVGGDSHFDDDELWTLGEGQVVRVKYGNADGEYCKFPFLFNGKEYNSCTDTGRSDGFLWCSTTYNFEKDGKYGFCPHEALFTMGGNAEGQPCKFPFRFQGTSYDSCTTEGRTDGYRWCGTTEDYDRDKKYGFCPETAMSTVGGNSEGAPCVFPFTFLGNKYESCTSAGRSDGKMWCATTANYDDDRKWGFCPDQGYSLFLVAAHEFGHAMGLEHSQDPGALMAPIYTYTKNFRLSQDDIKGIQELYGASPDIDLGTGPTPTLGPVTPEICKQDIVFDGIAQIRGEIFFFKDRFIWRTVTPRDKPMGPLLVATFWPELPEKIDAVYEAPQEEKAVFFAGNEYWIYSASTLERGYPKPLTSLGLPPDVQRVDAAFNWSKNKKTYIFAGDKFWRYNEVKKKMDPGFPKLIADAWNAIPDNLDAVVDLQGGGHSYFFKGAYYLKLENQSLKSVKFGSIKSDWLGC

Row | SMILES | IC50 [1] [nM] | IC50 [2] [nM] | IC50 (Interstitial collagenase) [nM] | IC50 (Stromelysin-1) [nM] | IC50 [3] [nM] | Papp [4] [×10⁻⁶ cm/s] | CL [5] [mL/min/kg] | AUC (Mus musculus) [nM/L.hr] | half-life [6] [min]
1 | CN1C[C@@H](OC(=O)N2CCCCC2)C[C@H](C(=O)NO)[C@H]1C(=O)N1CCN(c2ccccc2)CC1 | 9.6 | 344 | > 5000 | > 5000 | > 5000 | 0.9 | 9.67 | – | –
2 | CN1C[C@@H](OC(=O)N2CCCCCCC2)C[C@H](C(=O)NO)[C@H]1C(=O)N1CCN(c2ccccc2)CC1 | 26 | 1470 | > 5000 | > 5000 | > 5000 | – | – | 323 | 52.8
3 | CN1C[C@@H](OC(=O)N2CCC(F)(F)C2)C[C@H](C(=O)NO)[C@H]1C(=O)N1CCN(c2ccccc2)CC1 | 125 | > 2000 | – | – | – | – | – | – | –
4 | CN1C[C@@H](OC(=O)N2CCC2)C[C@H](C(=O)NO)[C@H]1C(=O)N1CCN(c2ccccc2)CC1 | 20 | 432 | > 5000 | > 5000 | > 5000 | – | – | – | –
5 | CN1C[C@@H](OC(=O)N2CC=CC2)C[C@H](C(=O)NO)[C@H]1C(=O)N1CCN(c2ccccc2)CC1 | 30 | 581 | > 5000 | > 5000 | > 5000 | – | – | – | –
6 | O=C(NO)[C@H]1C[C@@H](OC(=O)N2CCCC2)CN[C@@H]1C(=O)N1CC=C(c2ccccc2)CC1 | 78 | < 5 | – | – | – | – | – | – | –
7 | CC(C)C(=O)N(C)C1CN[C@H](C(=O)N2CC=C(c3ccccc3)CC2)[C@@H](C(=O)NO)C1 (some centres undefined) | 23 | 11 | – | – | – | – | – | – | –
8 | O=C(NO)[C@H]1CC(OC(=O)N2CCCC2)CN[C@@H]1C(=O)N1CC[C@H](c2ccccc2)C1 (some centres undefined) | 83 | > 2000 | > 5000 | > 5000 | > 5000 | – | – | – | –
9 | CN(C(=O)c1ccccc1)C1CN[C@H](C(=O)N2CC[C@H](c3ccccc3)C2)[C@@H](C(=O)NO)C1 (some centres undefined) | 84 | 210 | – | – | – | – | – | – | –
10 | O=C(NO)[C@H]1CC(CC(=O)N2CCCC2)CN[C@@H]1C(=O)N1CC=C(c2ccccc2)CC1 (some centres undefined) | 17 | < 5 | – | – | – | – | – | – | –
11 | O=C(NO)[C@H]1C[C@H](OC(=O)N2CCCC2)CN[C@@H]1C(=O)N1CC=C(c2ccccc2)C1 | 60 | – | > 5000 | > 5000 | > 5000 | – | – | – | –
12 | CN(C)C(=O)O[C@H]1C[C@H](C(=O)NO)[C@@H](C(=O)N2CCN(c3ccccc3)CC2)N(C)C1 | 58 | 730 | > 5000 | > 5000 | > 5000 | – | – | – | –
13 | CN1C[C@@H](OC(=O)N2CCCCCC2)C[C@H](C(=O)NO)[C@H]1C(=O)N1CCN(c2ccccc2)CC1 | 35 | 843 | > 5000 | > 5000 | > 5000 | – | – | – | –
14 | O=C(NO)[C@H]1CC(OC(=O)N2CCCC2)CN[C@@H]1C(=O)N1Cc2ccccc2C1 (some centres undefined) | 186 | > 2000 | 2500 | > 5000 | > 5000 | – | – | – | –
15 | CC(C)OC(=O)N(C)C1CN[C@H](C(=O)N2CC=C(c3ccccc3)CC2)[C@@H](C(=O)NO)C1 (some centres undefined) | 11 | < 5 | – | – | – | – | – | – | –
16 | CC(C)C(=O)N(C)C1CN[C@H](C(=O)N2CC[C@H](c3ccccc3)C2)[C@@H](C(=O)NO)C1 (some centres undefined) | 138 | 502 | – | – | – | – | – | – | –
17 | COC(=O)N1C[C@@H](OC(=O)N2CCCC2)C[C@H](C(=O)NO)[C@H]1C(=O)N1CCN(c2ccccc2)CC1 | 20 | 613 | > 5000 | > 5000 | > 5000 | – | – | – | –
18 | O=C(NO)[C@H]1C[C@H](OC(=O)N2CCCC2)CN[C@@H]1C(=O)N1CCN(c2ccccc2)CC1 | 11 | 235 | > 5000 | > 5000 | > 5000 | – | – | – | –
19 | CN(C(=O)c1ccccc1)C1CN[C@H](C(=O)N2CC=C(c3ccccc3)CC2)[C@@H](C(=O)NO)C1 (some centres undefined) | 12 | 12 | – | – | – | – | – | – | –
20 | O=C(NO)[C@H]1CC(CC(=O)N2CCCC2)CN[C@@H]1C(=O)N1CC[C@H](c2ccccc2)C1 (some centres undefined) | 14 | 365 | – | – | – | – | – | – | –
21 | O=C(NO)[C@H]1CC(OC(=O)N2CCCC2)CN[C@@H]1C(=O)N1CC=C(c2ccccc2)CC1 (some centres undefined) | 9 | 102 | > 5000 | > 5000 | 498 | – | – | – | –
22 | CN1C[C@@H](OC(=O)N2CCCC2)C[C@H](C(=O)NO)[C@H]1C(=O)N1CCN(c2ccccc2)CC1 | 18 | 471 | > 5000 | > 5000 | > 5000 | – | – | – | –
23 | O=C(NO)[C@H]1C[C@H](OC(=O)N2CCCC2)CN[C@@H]1C(=O)N1CCC(c2ccccc2)CC1 | 99 | > 2000 | > 5000 | > 5000 | > 5000 | – | – | – | –
24 | NCCCCNC(=O)CC1CN[C@H](C(=O)N2CCC(c3ccccc3)C2)[C@@H](C(=O)NO)C1 (some centres undefined) | 161 | 1660 | – | – | – | – | – | – | –
25 | O=C(NO)[C@H]1CC2(CC2)CN[C@@H]1C(=O)N1CC=C(c2ccccc2)CC1 | – | < 5 | – | – | – | – | – | – | –
